Structures are written as SMILES. Calls of active or inactive are those of the source. The rule behind the calls is not given here.

Test [1] addresses T1, Estrogen receptor (Homo sapiens) (UniProt P03372).
T1 sequence (whole entry): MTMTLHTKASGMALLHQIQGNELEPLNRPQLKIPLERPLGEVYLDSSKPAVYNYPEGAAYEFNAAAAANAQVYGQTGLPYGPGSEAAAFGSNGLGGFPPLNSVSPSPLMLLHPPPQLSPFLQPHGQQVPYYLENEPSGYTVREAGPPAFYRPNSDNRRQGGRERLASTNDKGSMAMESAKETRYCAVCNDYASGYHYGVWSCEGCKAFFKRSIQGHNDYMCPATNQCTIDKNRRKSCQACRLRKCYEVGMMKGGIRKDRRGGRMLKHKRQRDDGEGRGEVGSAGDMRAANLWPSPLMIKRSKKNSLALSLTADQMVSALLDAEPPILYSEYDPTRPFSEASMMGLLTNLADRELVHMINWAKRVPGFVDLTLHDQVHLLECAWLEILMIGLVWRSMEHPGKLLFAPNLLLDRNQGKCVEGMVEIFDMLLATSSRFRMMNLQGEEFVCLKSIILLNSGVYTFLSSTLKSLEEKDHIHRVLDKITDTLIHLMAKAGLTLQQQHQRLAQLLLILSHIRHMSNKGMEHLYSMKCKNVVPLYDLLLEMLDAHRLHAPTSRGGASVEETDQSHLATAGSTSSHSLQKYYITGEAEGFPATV
Description: Inhibition of ERalpha in human MCF7:WS8 cells assessed as increase in degradation of ERalpha incubated for 24 hrs by In-Cell Western assay relative to control. The test is classed as cell-based. Summed up:
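MCF7:WS8 cells were estrogen-stripped for 2 days and plated at 2.5 × 10^4 per well. After 48 h they were treated for 24 h. ERα was detected by in-cell western (H10 antibody), with signal normalized to CellTag 700.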

Test [2] has as its target T2, Estrogen receptor (Homo sapiens, UniProt P03372).
T2 sequence (P03372 whole entry): T1 sequence (whole entry)
Put plainly: Antagonist activity at ERalpha in human MCF7:WS8 cells incubated for 18 hrs by dual luciferase reporter gene assay relative to control. The test is classed as cell-based. In outline:
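MCF7:WS8 cells were estrogen-deprived for 3 days (phenol red-free RPMI, stripped FBS), then plated and grown 24 h. They were co-transfected for 6 h with a 3×vitellogenin ERE-firefly luciferase plasmid and a pRL-TK Renilla plasmid. Compounds were given in competition with 1 nM E2 for 18 h, then dual luciferase was read.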

Test [3] deals with T2, Estrogen receptor. Description: Inhibition of ERalpha in human MCF7:WS8 cells assessed as increase in degradation of ERalpha incubated for 24 hrs by In-Cell Western assay. The test is classed as cell-based. In outline:
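MCF7:WS8 cells were estrogen-stripped for 2 days and plated at 2.5 × 10^4 per well. ERα was detected by in-cell western (H10 antibody), with signal normalized to CellTag 700.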

The next test can be described thus: cells. Conditions: Homo sapiens, MCF7:5C, 168 h.
Test [4] in a line: Antiproliferative activity against human MCF7:5C cells assessed as reduction in cell viability incubated for 7 days by Hoechst 33258 dye based assay relative to control. Conditions: 168 h. The test is classed as functional. Summed up: (§1)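 Cells were seeded at 5000 per well; MCF7:WS8 had been estrogen-stripped for 2 days first. Compounds were serially diluted in DMSO, with 0.01% DMSO as vehicle. The medium was removed on day 5 (MCF7:WS8) or day 7 (MCF7:5C), and cells were lysed by freezing at −80 °C overnight. DNA was measured by Hoechst 33258 fluorescence. Maximum efficacy was normalized to vehicle (0%) and no cells (100%); at least three biological replicates.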

Test [5] in a line: Antiproliferative activity against human MCF7:WS8 cells assessed as reduction in cell viability incubated for 5 days by Hoechst 33258 dye based assay. Conditions: MCF7:WS8, 120 h. The format is functional. Summed up: as §1
Test [6] is described as follows: Antiproliferative activity against human MCF7:WS8 cells assessed as reduction in cell viability incubated for 5 days by Hoechst 33258 dye based assay relative to control. The test is classed as functional. Conditions: MCF7:WS8, 120 h. Summed up: as §1
Test [7] addresses T1, Estrogen receptor (Homo sapiens). Put plainly: Induction of degradation of ERalpha in human MCF7:WS8 cells at 100 nM in presence of MG-132 incubated for 24 hrs by Western blot analysis. The test is classed as cell-based.
The subject of test [8] is T47D. Description: Cytotoxicity against human T47D 3D spheroid cells harboring D538G mutant assessed as reduction in tumor cell viability at 10 nM incubated for 14 days by celltiter-glo 3D cell viability assay.
Test [9] concerns T47D. Description: Cytotoxicity against human T47D 3D spheroid cells assessed as reduction in tumor cell viability at 10 nM incubated for 14 days by celltiter-glo 3D cell viability assay.
Test [10] deals with T47D. Put plainly: Cytotoxicity against human T47D 3D spheroid cells harboring Y537S mutant assessed as reduction in tumor cell viability at 10 nM incubated for 14 days by celltiter-glo 3D cell viability assay.
The species named for test [11] is Homo sapiens. Description: Cytotoxicity against human MCF7:WS8 3D spheroid cells assessed as reduction in tumor cell viability at 10 nM incubated for 14 days by celltiter-glo 3D cell viability assay.
Test [12] is filed under the species Homo sapiens. Put plainly: Cytotoxicity against human MCF7:WS8 3D spheroid cells assessed as reduction in tumor spheroid size at 10 nM incubated for 14 days.

Turning to `Cc1cc(F)ccc1C(=O)c1sc2cc(O)ccc2c1Oc1ccc(OCCN2CC(CF)C2)cc1`, the Efficacy in [1] was determined as 95%. For the same compound, the IC50 on Estrogen receptor [2] is 2700 pM; on Estrogen receptor [3], 3630 pM; in the test “cells” (read-out: pIC50 (converted)), 363 pM; in test [5], 251 pM. Besides, the Emax in test [4] was determined as 52%; in [6] it was 77%.

Consider `Cc1ccccc1C(=O)c1sc2cc(O)ccc2c1Oc1ccc(OCCN2CCC2)cc1`, for which, in test [1], the Efficacy amounted to 37%. The IC50 was 1910 pM on Estrogen receptor [3], 1290 pM in the test “cells” (read-out: pIC50 (converted)) and 912 pM in test [5]. For the same compound, the results for the Emax in test [4] and in test [6] were 31% and 70%, respectively.

In the case of `Cc1ccccc1C(=O)c1sc2cc(O)ccc2c1Oc1ccc(OCCN2CC[C@@H](CF)C2)cc1`, in test [1], the Efficacy was determined as 84%. Besides, the IC50 was 10500 pM at Estrogen receptor [3], 87.1 pM in “cells” (read-out: pIC50 (converted)) and 12.6 pM in test [5]. For the same compound, the Emax came out at 67% in test [4] and 85% in [6].

With `Cc1ccccc1C(=O)c1sc2cc(O)ccc2c1Oc1ccc(OCCN2CC(CF)C2)cc1`, the Efficacy in [1] amounted to 92%. The IC50 against Estrogen receptor [2] was 1500 pM; on Estrogen receptor [3] it was 955 pM; in “cells” (read-out: pIC50 (converted)), 955 pM; in [5], 1070 pM. Also, the Emax in test [4] came to 40%; in test [6], 72%.

For `CCNCCc1ccc(CN(CC)c2cc(OC)ccc2[C@@H]2CCc3cc(O)ccc3C2)cc1`, the result in test [7] was Active.

Regarding `CC/C(=C(\c1ccc(O)cc1)c1ccc(OCCN(C)C)cc1)c1ccccc1`, the result in the test on T47D [8], in the test on T47D [9] and in the test with T47D [10] was Active.

Consider `O=C(c1ccc(F)cc1)c1sc2cc(O)ccc2c1Oc1ccc(OCCN2CC(CF)C2)cc1`, for which the Efficacy in test [1] came to 89%. Moreover, the IC50 against Estrogen receptor [2] is 28000 pM; at Estrogen receptor [3] it was 1230 pM; in “cells” (read-out: pIC50 (converted)) it was 447 pM; in test [5], 1020 pM. Also, the result in the test listed under Homo sapiens [11] and in the test listed under Homo sapiens [12] was Active. In addition, the Emax came to 46% in [4] and 67% in test [6].

As for `O=C(c1cccc(F)c1)c1sc2cc(O)ccc2c1Oc1ccc(OC2CN(CCCF)C2)cc1`, the IC50 in the test “cells” (read-out: pIC50 (converted)) is 182 pM; in test [5] it was 141 pM. In test [6], the Emax was found to be 70%.

Take `Cc1ccc(C(=O)c2sc3cc(O)ccc3c2Oc2ccc(OCCN3CC(CF)C3)cc2)c(C)c1`: the Efficacy in test [1] was determined as 83%. Also, the IC50 against Estrogen receptor [2] was 7400 pM; at Estrogen receptor [3], 1450 pM; in the test “cells” (read-out: pIC50 (converted)), 380 pM; in [5] it was 155 pM. The Emax was found to be 42% in test [4] and 68% in test [6].

For the compound `Cc1cc(F)ccc1C(=O)c1sc2cc(O)ccc2c1Oc1ccc(OC2CN(CCCF)C2)cc1`, in test [1], the Efficacy was determined as 95%. For the same compound, the IC50 against Estrogen receptor [2] was 5200 pM; on Estrogen receptor [3], 9330 pM; in “cells” (read-out: pIC50 (converted)) it was 117 pM; in [5] it was 170 pM. Besides, the Emax in [4] was found to be 45%; in test [6], 69%.

Take `O=C(c1ccccc1)c1sc2cc(O)ccc2c1Oc1ccc(OC2CN(CCCF)C2)cc1`: the Efficacy in [1] was found to be 88%. For the same compound, the IC50 against Estrogen receptor [2] was 500 pM; at Estrogen receptor [3] it was 708 pM; in “cells” (read-out: pIC50 (converted)) it was 162 pM; in test [5], 288 pM. Besides, the Emax was found to be 41% in [4] and 67% in [6].

As to `O=C(c1ccc(O)cc1)c1sc2cc(O)ccc2c1Oc1ccc(OCCN2CC(CF)C2)cc1`, in test [1], the Efficacy is 47%. The IC50 was 64000 pM at Estrogen receptor [2], 8130 pM at Estrogen receptor [3], over 100000 pM in the test “cells” and 708 pM in test [5]. Further, in test [6], the Emax amounted to 73%.

Regarding `Cc1ccccc1C(=O)c1sc2cc(O)ccc2c1Oc1ccc(OCCN2CC(C)C2)cc1`, in [1], the Efficacy is 81%. The IC50 on Estrogen receptor [2] was 1900 pM; at Estrogen receptor [3], 257 pM; in “cells” (read-out: pIC50 (converted)), 263 pM; in [5] it was 41.7 pM. Moreover, the figures for the Emax in test [4] and in [6] were 48% and 69%, respectively.

As to `Cc1cc(F)cc(C)c1C(=O)c1sc2cc(O)ccc2c1Oc1ccc(OC2CN(C3CC3)C2)cc1`, in test [1], the Efficacy was found to be 51%. Further, the IC50 at Estrogen receptor [2] is 11000 pM; on Estrogen receptor [3] it was 5890 pM; in the test “cells” (read-out: pIC50 (converted)), 141 pM; in test [5], 63.1 pM. Moreover, the Emax amounted to 16% in test [4] and 62% in test [6].

On to `O=C(c1ccccc1)c1sc2cc(O)ccc2c1Oc1ccc(OCCN2CC(CF)C2)cc1`, for which, in [1], the Efficacy is 85%. The IC50 on Estrogen receptor [2] was 4300 pM; on Estrogen receptor [3] it was 1020 pM; in “cells” (read-out: pIC50 (converted)) it was 263 pM; in [5] it was 174 pM. Also, the figures for the Emax in test [4] and in test [6] were 48% and 64%, respectively.

For the compound `Cc1cc(F)cc(C)c1C(=O)c1sc2cc(O)ccc2c1Oc1ccc(OCCN2CC[C@H](CF)C2)cc1`, the Efficacy in test [1] turned out to be 42%. In addition, the IC50 was 3020 pM on Estrogen receptor [3], 1000 pM in “cells” (read-out: pIC50 (converted)) and 407 pM in [5]. Moreover, the Emax in test [4] was determined as 42%; in test [6] it was 70%.

For `Cc1cc(O)ccc1C(=O)c1sc2cc(O)ccc2c1Oc1ccc(OCCN2CC(CF)C2)cc1`, the Efficacy in [1] stood at 90%. In addition, the IC50 is 14000 pM at Estrogen receptor [2], 5130 pM at Estrogen receptor [3], 120 pM in “cells” (read-out: pIC50 (converted)) and 575 pM in [5]. Further, the Emax stood at 36% in [4] and 78% in test [6].

As for `Cc1ccccc1C(=O)c1sc2cc(O)ccc2c1Oc1ccc(OC2CN(CCCF)C2)cc1`, the Efficacy in [1] worked out at 82%. Moreover, the IC50 on Estrogen receptor [2] is 2100 pM; on Estrogen receptor [3], 2570 pM; in the test “cells” (read-out: pIC50 (converted)), 2820 pM; in [5], 145 pM. Moreover, the result in the test filed under Homo sapiens [11] and in the test filed under Homo sapiens [12] was Active. Also, the Emax in test [4] worked out at 59%; in [6] it was 67%.

Take `O=C(c1cccc(F)c1)c1sc2cc(O)ccc2c1Oc1ccc(OCCN2CC(CF)C2)cc1`: the figures for the IC50 (in the test “cells” (read-out: pIC50 (converted)); in [5]) were 295 pM and 229 pM, respectively. Moreover, the Emax amounted to 36% in [4] and 78% in test [6].

As for `CC1=C(c2cccc(O)c2)[C@H](c2ccc(OCCN3CC(CF)C3)cc2)Oc2ccc(O)cc21`, the result in the test on T47D [8], in the test with T47D [9] and in the test on T47D [10] was Active.

The values above are taken from ChEMBL document CHEMBL4354825, “Design and Synthesis of Basic Selective Estrogen Receptor Degraders for Endocrine Therapy Resistant Breast Cancer” (J Med Chem, 2019).
